Residues, ends and D or L forms follow the SMILES beside them.
How the values were obtained:
[1] = target: Neuronal acetylcholine receptor; alpha3/beta2 (Rattus norvegicus, UniProt P04757+P12390); test: Inhibition of rat Nicotinic acetylcholine receptor alpha3-beta2 expressed in Xenopus Oocytes; type: cell-based
How it was run: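 Rat nAChR subunit cRNAs (50 nL, 5–50 ng/µL) injected into Xenopus oocytes, kept at 19 °C in ND96 pH 7.4 with gentamycin; two-electrode voltage clamp at −70 mV, 2–10 days post-injection. Peptide added to static bath, 3–10 min before agonist; sub-1 nM also perfused 10–15 min. IC50 from fitted concentration–response curves with Hill slope.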

[2] = Inhibition ratio of rat alpha 3 beta 2 nicotinic acetylcholine receptor (nAChR) to that of at alpha 7 nicotinic acetylcholine receptor (nAChR)

Sequence of Neuronal acetylcholine receptor; alpha3/beta2 (P04757 whole entry, the tested form may be a part): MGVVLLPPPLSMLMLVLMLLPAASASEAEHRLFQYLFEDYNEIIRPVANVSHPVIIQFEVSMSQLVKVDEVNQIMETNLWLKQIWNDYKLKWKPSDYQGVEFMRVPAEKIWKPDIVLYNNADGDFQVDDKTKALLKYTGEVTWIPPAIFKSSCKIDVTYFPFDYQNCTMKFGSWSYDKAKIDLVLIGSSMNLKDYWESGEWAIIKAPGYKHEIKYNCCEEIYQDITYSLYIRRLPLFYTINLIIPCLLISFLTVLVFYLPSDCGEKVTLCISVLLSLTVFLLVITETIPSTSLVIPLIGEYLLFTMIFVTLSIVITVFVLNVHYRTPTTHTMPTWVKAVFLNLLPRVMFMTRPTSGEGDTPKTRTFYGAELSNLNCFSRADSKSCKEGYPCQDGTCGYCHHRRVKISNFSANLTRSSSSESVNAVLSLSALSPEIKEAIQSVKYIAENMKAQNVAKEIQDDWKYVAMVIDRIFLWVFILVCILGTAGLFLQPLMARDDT
Sequence of Neuronal acetylcholine receptor; alpha3/beta2 (P12390 whole entry, the tested form may be a part): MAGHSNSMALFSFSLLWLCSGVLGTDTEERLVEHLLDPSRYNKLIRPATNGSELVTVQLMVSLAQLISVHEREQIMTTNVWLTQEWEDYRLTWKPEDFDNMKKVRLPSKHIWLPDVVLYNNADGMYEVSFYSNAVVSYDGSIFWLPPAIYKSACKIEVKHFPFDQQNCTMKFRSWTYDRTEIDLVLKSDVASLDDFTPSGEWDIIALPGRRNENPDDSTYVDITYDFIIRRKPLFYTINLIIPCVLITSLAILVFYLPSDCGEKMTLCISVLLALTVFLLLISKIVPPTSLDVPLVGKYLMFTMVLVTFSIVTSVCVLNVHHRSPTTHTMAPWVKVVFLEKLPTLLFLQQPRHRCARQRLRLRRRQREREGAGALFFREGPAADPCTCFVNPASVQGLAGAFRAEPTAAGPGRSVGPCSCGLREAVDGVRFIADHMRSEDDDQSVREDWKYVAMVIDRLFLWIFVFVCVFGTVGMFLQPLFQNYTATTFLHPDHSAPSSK

## CC(C)C[C@@H](NC(=O)[C@@H](CO)NC(=O)[C@@H](CS)NC(=O)[C@@H](CS)NC(=O)CN)C(=O)N1CCC[C@H]1C(=O)N1CCC[C@H]1C(=O)N[C@@H](CS)C(=O)N[C@@H](C)C(=O)N[C@@H](C)C(=O)N[C@@H](CC(N)=O)C(=O)N[C@@H](CC(N)=O)C(=O)N1CCC[C@@H]1C(=O)N[C@@H](CC(=O)O)C(=O)N[C@@H](Cc1ccc(O)cc1)C(=O)N[C@@H](CS)C(N)=O
[1]
  IC50: 99 nM
[2]
  Ratio: 7.9

## CC[C@H](C)[C@H](N)C(=O)N[C@@H](CCCN=C(N)N)C(=O)N[C@@H](CC(=O)O)C(=O)N[C@@H](CC(C(=O)O)C(=O)O)C(=O)N[C@@H](CS)C(=O)N[C@@H](CS)C(=O)N[C@@H](CO)C(=O)N[C@@H](CC(N)=O)C(=O)N1CCC[C@H]1C(=O)N[C@@H](C)C(=O)N[C@@H](CS)C(=O)N[C@@H](CCCN=C(N)N)C(=O)N[C@H](C(=O)N[C@@H](CC(N)=O)C(=O)N[C@@H](CC(N)=O)C(=O)N1C[C@H](O)C[C@H]1C(=O)N[C@@H](Cc1c[nH]cn1)C(=O)N[C@H](C(=O)N[C@@H](CS)C(N)=O)C(C)C)C(C)C (HELM PEPTIDE1{I.R.D.[O=C(O)C(C[C@H](N[*:1])C(=O)[*:2])C(=O)O].C.C.S.N.P.A.C.R.V.N.N.[Hyp].H.V.C.[am]}$$$$V2.0)
[1]
  IC50: 10 nM
[2]
  Ratio: 0.2

## CC(C)C[C@@H](NC(=O)[C@@H](CO)NC(=O)[C@@H](CS)NC(=O)[C@@H](CS)NC(=O)CN)C(=O)N1CCC[C@H]1C(=O)N1CCC[C@H]1C(=O)N[C@@H](CS)C(=O)N[C@@H](C)C(=O)N[C@@H](C)C(=O)N[C@@H](CC(N)=O)C(=O)N[C@@H](CC(N)=O)C(=O)N1CCC[C@@H]1C(=O)N[C@@H](CC(=O)O)C(=O)N[C@@H](Cc1ccc(S)cc1)C(=O)N[C@@H](CS)C(N)=O
[1]
  IC50: 9.6 nM
[2]
  Ratio: 0.04

Reference: ChEMBL document CHEMBL1148487, “Chemical and functional identification and characterization of novel sulfated alpha-conotoxins from the cone snail Conus anemone” (J Med Chem, 2004)
